Test results taken from ChEMBL document CHEMBL4261516, “Design, synthesis and pharmacological evaluation of new 2-oxo-quinoline derivatives containing α-aminophosphonates as potential antitumor agents” (Medchemcomm, 2017).
Calls of active or inactive are those of the source. The rule behind the calls is not given here.

Assays:
HepG2 [1] = test: Cytotoxicity against human HepG2 cells after 48 hrs by MTT assay; type: functional, cell-based; conditions: HepG2, 48 h
How it was run: (§1)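 HepG2, SK-OV-3, NCI-H460 and HL 7702 lines grown as monolayers in DMEM with 10% FBS plus penicillin/streptomycin at 37 °C, 5% CO2. Exponentially growing cells were seeded and exposed to the indicated concentrations for 48 h. MTT was then added for 4 h at 37 °C, formazan was dissolved in DMSO, and OD was read at 490 nm. Each concentration was run in triplicate wells, with three independent runs per line.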

SK-OV-3 = test: Cytotoxicity against human SKOV3 cells after 48 hrs by MTT assay; type: functional, cell-based; conditions: SK-OV-3, 48 h; how it was run: as §1
NCI-H460 = test: Cytotoxicity against human NCI-H460 cells after 48 hrs by MTT assay; type: functional, cell-based; conditions: NCI-H460, 48 h; how it was run: as §1
HepG2 [2] = test: Cell cycle arrest in human HepG2 cells assessed as accumulation at G1 phase at 8 uM after 48 hrs by propidium iodide staining-based flow cytometric method (reference value: 50.47%); type: functional
HepG2 [3] = test: Cell cycle arrest in human HepG2 cells assessed as accumulation at G2 phase at 8 uM after 48 hrs by propidium iodide staining-based flow cytometric method (reference value: 19.04%); type: functional
HepG2 [4] = test: Cell cycle arrest in human HepG2 cells assessed as accumulation at G2 phase at 12 uM after 48 hrs by propidium iodide staining-based flow cytometric method (reference value: 19.04%); type: functional
HepG2 [5] = test: Cell cycle arrest in human HepG2 cells assessed as accumulation at S phase at 12 uM after 48 hrs by propidium iodide staining-based flow cytometric method (reference value: 30.49%); type: functional
HepG2 [6] = test: Induction of apoptosis in human HepG2 cells assessed as cell budding at 10 uM after 24 hrs by acridine orange/ethidium bromide staining-based fluorescent microscopic method; type: functional
How it was run: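 Cells were plated at 5×10^4 cells/mL on sterile cover slips. Medium was replaced with fresh medium containing 10% FBS plus compound. After treatment, cover slips were inverted onto slides with acridine orange/ethidium bromide stain and viewed by fluorescence microscopy.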

HepG2 [7] = test: Induction of apoptosis in human HepG2 cells assessed as early apoptotic cells at 8 uM after 24 hrs by annexin V/[…] staining-based fluorescent microscopic method (reference value: 6.50%); type: functional
HepG2 [8] = test: Induction of apoptosis in human HepG2 cells assessed as viable cells at 8 uM after 24 hrs by annexin V/[…] staining-based fluorescent microscopic method (reference value: 91.31%); type: functional; conditions: HepG2, 24 h, read-out: Activity
HepG2 [9] = test: Induction of apoptosis in human HepG2 cells assessed as upregulation of Bax levels at 8 to 12 uM after 24 hrs by Western blot method; type: functional, cell-based
How it was run: (§2)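 Treated HepG2 cells were lysed on ice in 1% SDS/Tris-HCl pH 7.5 buffer with EDTA, NaCl, PMSF, leupeptin and trypsin inhibitor, then cleared at 12,000 × g for 5 min. Protein was quantified by BCA, and 40–50 µg was run on 12% SDS-PAGE and blotted to PVDF. Membranes were blocked with 5% milk, incubated with primary antibody overnight at 4 °C and HRP secondary for 1 h. Detection by chemiluminescence with densitometry.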

HepG2 [10] = test: Induction of apoptosis in human HepG2 cells assessed as upregulation of caspase-9 levels at 8 to 12 uM after 24 hrs by Western blot method; type: functional, cell-based; how it was run: as §2
HepG2 [11] = test: Induction of apoptosis in human HepG2 cells assessed as increase in intracellular calcium release at 10 uM after 24 hrs by Fluo-3 AM dye-based fluorescence microscopic method

## CCOP(=O)(Cc1ccc(/N=C/c2cc3cc(C)ccc3[nH]c2=O)cc1)OCC
HepG2 [1]
  IC50: 9.99 µM
SK-OV-3
  IC50: 34.8 µM
NCI-H460
  IC50: 39 µM
HepG2 [2]
  Activity: 35.31%
HepG2 [3]
  Activity: 34.68%
HepG2 [4]
  Activity: 46.77%
HepG2 [5]
  Activity: 27.49%
HepG2 [6]
  Activity: Active
HepG2 [7]
  Activity: 19.08%
HepG2 [8]
  viability at 8 µM: 62.5%
HepG2 [9]
  Activity: Active
HepG2 [10]
  Activity: Active
HepG2 [11]
  Activity: Active
